PolyA inhibitor = polyadenylation inhibitors in yeast reporter cells, primary screen, luminescence, S. cerevisiae. S. cerevisiae SKY197-pL101 polyadenylation reporter, beta-gal luminescence; efflux-impaired pdr1/pdr3 knockout yeast; score 100 = 6 SD above DMSO. activity score, % at 12 µM. 300,000 compounds, 0.02% hits. AID 1875, 2009;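 active = lowest replicate activity score at least 50, where 100 means six control SD above control mean; inconclusive = lowest score under 50 but half or more replicates reach 50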;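 note: yeast exposed to compound for 9 h at 30 °C; higher score means more reporter readthrough which indicates perturbed polyadenylation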
T cruzi repl = inhibitors of intracellular T. cruzi growth, primary screen, luminescence, NIH3T3 host cells; T. cruzi beta-gal in NIH3T3, 90 h; inhibition, % (concentration not given with the values); 300,000 compounds, 1.4% hits;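 active = mean inhibition across valid replicates above about 55%, limit read from the data; inconclusive = mean below that limit but half or more replicates reach it; inactive = mean below it, under half of replicates reach it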;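 note: signal also drops with host cell toxicity which is not excluded here; higher percent means less beta-gal luminescence so fewer parasites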
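Assay system: NIH/3T3 fibroblasts plus reporter T. cruzi. Amount: NIH/3T3 cells, 5,000 per well. Buffer or medium: DMEM, 2% fetal bovine serum. Doses: compound pinned at 50 nL/well, DMSO. Schedule: ≥90 h infection period, 3 h prior cell attachment. Signal: luminescent β-galactosidase signal after 60 min lysis. Read-out: parasite load inhibition, %.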
NALP1 inh = NALP1 inflammasome inhibitors in reconstituted yeast, colorimetric, S. cerevisiae, triplicate retest. S. cerevisiae NALP1/ASC/caspase-1 growth, X-gal OD620, 72 h. inhibition, % at 10 µM. 280,000 compounds, 0.61% hits. AID 2071, 2009; in the data active = inhibition mostly above about 24%, no sharp cut-off; inactive = mostly below about 32%
Calb FLC = C. albicans growth inhibition with fluconazole, primary screen, CaCi-2 strain, Alamar Blue fluorescence. C. albicans CaCi-2 (fluconazole-resistant clinical isolate) + fluconazole, 48 h. growth inhibition, % (concentration not given with the values). 300,000 compounds, 0.57% hits;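 active = growth inhibition above about 58% in most replicates, limit read from the data, passing the limit was not always enough; inconclusive = exactly half the replicates above a set limit; inactive = most replicates below a set limit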;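 note: all wells also contain fluconazole at 8 µg/ml as a sub-toxic cotreatment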
NALP3 yeast inh = NALP3 inflammasome inhibitors in reconstituted yeast, primary screen, luminescence, uHTS; Yeast reconstituted NLRP3/ASC/caspase-1, beta-gal luminescence, 24 h; inhibition, % at 10 µM; 330,000 compounds, 0.39% hits;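 active = inhibition of 50% or more; inactive = inhibition below 50%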
L major viab = Leishmania major promastigote growth inhibition, primary screen; Leishmania major promastigotes, resazurin fluorescence viability; 200,000 compounds, 9% hits; inhibition, % at 10 µM; in the data active = inhibition above about 50%;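 note: promastigotes grown with compound for 44 hours at 28 °C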
Large screens that a line does not name were inactive. This is one part of a sample in which hits are shown more often than they occur.

Cc1ccc(N(CC(O)Cn2nc(C)cc2C)S(=O)(=O)c2ccc3ccccc3c2)cc1 (configuration not stated)	L major viab 76
Nc1cccnc1Sc1cccc(Cl)c1	none
O=C1C=C(Nc2ccc(Cl)cc2Cl)CC(c2ccco2)C1 (configuration not stated)	none
N#Cc1ccccc1NC(=O)CN1C(=O)NC(Cc2c[nH]c3ccccc23)C1=O (configuration not stated)	none (no result: PolyA inhibitor, T cruzi repl, NALP1 inh, Calb FLC, L major viab)
CCOC(=O)C1CCN(S(=O)(=O)c2c(C)[nH]c(C)c2C(=O)N2CCCCC2)CC1	none (no result: L major viab)
COc1ccc([C@@H]2[C@@H]3C(=O)N(C(C)(C)C)C(=O)[C@@H]3[C@]3(Cc4ccc(Cl)cc4)C(=O)N(c4ccc(C)cc4)C(=O)N23)cc1	none (no result: NALP1 inh, L major viab)
Cc1c(C(=O)Nc2nnc(SCc3ccccc3Cl)s2)cccc1[N+](=O)[O-]	L major viab 74.1
CC(=O)N1c2ccccc2NC2=C(C(=O)CC(C)(C)C2)C1c1cccn1C (configuration not stated)	none
Cc1ccc(-c2nc(-c3cccnc3)sc2CC(=O)Nc2ccc3nc(C)sc3c2)cc1	T cruzi repl inconclusive
COc1ccc(CN2C3CCCC2CC(NC(=O)Nc2ccccc2)C3)cc1 (configuration not stated)	L major viab 94
O=C(/C=C/c1ccc(Cl)cc1)N(c1ccccn1)C1CCCCC1	L major viab 83
N#C/C(=C\c1c(N2CCCCC2)nc2ccccn2c1=O)C(=O)NC1CCS(=O)(=O)C1 (configuration not stated)	L major viab 55.5
COC(=O)CCCC(=O)Nc1ccc(Br)cc1	none
Cc1nc2ccc(NC(=O)C3CCN(S(=O)(=O)c4cccs4)CC3)cc2s1	L major viab 65
COc1ccc(S(=O)(=O)NCCCN2CCOCC2)c2ccccc12	L major viab 91.8
CCOC(=O)c1ccc(NC(=O)COc2ccc(CNC3CCCCC3)cc2OC)cc1	L major viab 94
CC(C)(C)c1ccc(OCCCn2ccnc2)cc1	none (no result: L major viab)
O=[N+]([O-])c1cccc(-c2cc3cccc[n+]3cc2-c2cccc([N+](=O)[O-])c2)c1	none
COc1ccc(CCNC(=O)c2cc(-c3cc(C)ccc3O)n[nH]2)cc1OC	L major viab 89
Cc1ccc(Cn2c(=N)n(CC(=O)c3ccccc3)c3ccccc32)cc1	L major viab 100.3
CCOc1cc(CNc2ccc(OC)cc2)cc(Br)c1OCC(=O)NC(C)(C)C	L major viab 100
COc1ccc(-c2cn(-c3ccc(Br)cc3)c3[n+]2CCS3)cc1	L major viab 100
O=C(NCCCn1ccnc1)c1nn2c(C(F)(F)F)cc(-c3ccc(Br)cc3)nc2c1Cl	L major viab 100
COc1cc2nc(SCc3ccc(Cl)cc3Cl)n(Cc3cccs3)c(=N)c2cc1OC	T cruzi repl 77, Calb FLC 81
O=C(COC(=O)CC(c1ccccc1)c1ccccc1)Nc1c(F)cccc1F	L major viab 50
C/C=C/C(=O)N1c2ccc(C)cc2C(C)=CC1(C)C	none (no result: NALP1 inh, L major viab)
CC1(C)CC(O)(CNCc2ccc3c(c2)OCO3)CCO1 (configuration not stated)	L major viab 75
Cc1ccc(Sc2ncnc3onc(C)c23)cc1	L major viab 56.4 (no result: T cruzi repl)
Cc1ccccc1NC(=O)c1cc(C(=O)c2cc(Cl)ccc2O)cn(-c2ccccc2C)c1=O	L major viab 61
CCOC(=O)CSC1=C(C#N)C(c2ccc(Cl)cc2)CC(=O)N1 (configuration not stated)	none
Cc1cc2n(n1)C(c1ccc(O)cc1)Nc1ccccc1-2 (configuration not stated)	none
COc1cc(/C=C2\SC(=S)N(NC(=O)c3cccnc3)C2=O)ccc1O	PolyA inhibitor 86 (no result: NALP1 inh, L major viab)
CCOc1cc(/C=N\Nc2nc(Nc3ccccc3)nc(N3CCOCC3)n2)ccc1OC(=O)c1ccco1	L major viab 88
O=C(NCc1cccnc1)c1csc2c1CCCC2	L major viab 51.5
Cc1cc(C)nc(NS(=O)(=O)c2ccc(NC(=O)c3cccs3)cc2)n1	none
OC(COc1cccc2ccccc12)CN1CCCC1 (configuration not stated)	L major viab 100
Cc1cc(C(=O)NNC(=O)Nc2ccc(Cl)cc2)no1	none (no result: NALP1 inh, L major viab)
CCN(CC)CCCNC(=O)c1ccc(N2CCCCC2)c(NS(=O)(=O)c2ccc(C)cc2)c1	NALP1 inh 24.4, L major viab 98.9
O=C(COC(=O)c1ccc(S(=O)(=O)C(F)F)cc1)NC(=O)NC1CCCCC1	none (no result: NALP1 inh, L major viab)
OC(COc1ccccc1)Cn1c2ccccc2c2ccccc21 (configuration not stated)	L major viab 70
O=C(O)CSc1cc(NS(=O)(=O)c2cccc([N+](=O)[O-])c2)c2ccccc2c1O	none (no result: NALP3 yeast inh, L major viab)
CCOC(=O)N1CCN(C(=O)CCS(=O)(=O)c2ccc3c(c2)CC(C)N3C(=O)CC)CC1 (configuration not stated)	none (no result: L major viab)
CC(NC(=O)C(C)N1C(=O)c2ccccc2C1=O)c1ccccc1 (configuration not stated)	none (no result: L major viab)
CC(C)N1CCN(Cc2cccc(-n3cccn3)c2)CC1CCO (configuration not stated)	none
CCNC(=S)N=Nc1c(O)[nH]c2ccc(C(C)C)cc12	L major viab 77.6
COc1ccccc1-n1c(SCC(=O)NC2CCS(=O)(=O)C2)nc2cc([N+](=O)[O-])ccc21 (configuration not stated)	none
COc1ccc(/C=C/C(=O)N(c2ccccn2)C2CCCCC2)cc1OC	Calb FLC 83
CC1CC(=O)Nc2ccccc2N1C(=O)CSc1ccc2ccccc2n1 (configuration not stated)	none (no result: PolyA inhibitor, T cruzi repl, NALP1 inh, Calb FLC, L major viab)
CC(COc1ccccc1)N1CCC(CO)(CCc2ccccc2)CC1 (configuration not stated)	L major viab 97
O=C(O)c1ccc(/C=N/Nc2ccc(Cl)nn2)cc1	none (no result: L major viab)
COc1ccc(C(=O)NCCN2CCOCC2)c(OC)c1	none
Cc1nc2cccc(C(=O)NC3CCCCC3)c2o1	NALP1 inh 32
COc1ccc(C(=O)CSc2nc(C)cc(=O)[nH]2)cc1	none
CCc1cccc2c1Sc1ccccc1CC2N1CCNCC1 (configuration not stated)	T cruzi repl 64 (no result: NALP1 inh, L major viab)
CCOC(=O)N1CCC(N(CCN(C)C)C(=S)Nc2cc(Cl)ccc2C)CC1	none
CN1CCN(c2ccc(NC(=O)CN3CCOCC3)cc2F)CC1	none
CCCCn1c(N)c(N(CCC(C)C)C(=O)c2ccc([N+](=O)[O-])s2)c(=O)[nH]c1=O	T cruzi repl 64 (no result: NALP1 inh, L major viab)
CCN(CC(=O)NC1CCS(=O)(=O)C1)C(=O)c1cc(OC)c(OC)c(OC)c1 (configuration not stated)	none (no result: PolyA inhibitor, T cruzi repl, NALP1 inh, Calb FLC, L major viab)

Source: PubChem
